Test results reported in ChEMBL document CHEMBL3352559, “Synthesis and pharmacological investigation of aralkyl diamine derivatives as potential triple reuptake inhibitors” (Eur J Med Chem, 2014).

Experiments:
[1] = Drug uptake in Sprague-Dawley rat brain at 0.5 mg/kg ip after 0.08 hrs
[2] = target: Muscarinic acetylcholine receptor M3 (Homo sapiens) (UniProt P20309); assay: Displacement of [3H]4-DAMP from human muscarinic M3 receptor at 10 uM relative to control
How it was run: (§1)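 Outsourced CNS panel of 55 receptor binding assays run by Cerep. Compound tested at 10 μM, the default primary-binding concentration, with inhibition expressed relative to control. Inhibition above 50% taken as a significant effect.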

Homo sapiens [3] = species: Homo sapiens; assay: Inhibition of Na+ channel (unknown origin) at 10 uM by [3H]batrachotoxinin binding assay relative to control
How it was run: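 Radioligand binding was run at a contract laboratory as part of a 55-target CNS receptor panel. Test concentration was 10 μM. Inhibition of specific binding was expressed relative to control, and inhibition greater than 50% was taken as significant.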

[4] = Drug uptake in Sprague-Dawley rat plasma at 0.5 mg/kg iv after 0.50 hrs; assay type: ADME, organism-based; design: dose 0.5 mg/kg, route intravenous
How it was run: (§2)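 Male SD rats, fasted overnight until 6 h post-dose; single 0.5 mg/kg femoral-vein injection; blood drawn into heparin at 5, 15, 30 min, 1, 2 and 4 h; plasma stored at -40 °C; drug levels by LC/MS/MS; noncompartmental parameters.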

Salmonella typhimurium [5] = assay: Mutagenic activity in Salmonella typhimurium TA98 assessed as number of reversion mutation at 300 ug/plate; assay type: toxicity, organism-based; conditions: salmonella enterica subsp. enterica serovar typhimurium
How it was run: (§3)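 Ames reversion test in Salmonella typhimurium TA98 and TA100, with and without rat liver S9 metabolic activation. Compound was dissolved in DMSO and added at 3–5000 μg/plate. Each dose, vehicle and positive control was plated in triplicate, and revertant colonies were counted.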

Salmonella typhimurium [6] = assay: Mutagenic activity in Salmonella typhimurium TA98 assessed as number of reversion mutation at 30 ug/plate; assay type: toxicity, organism-based; conditions: salmonella enterica subsp. enterica serovar typhimurium
How it was run: as §3

[7] = Acute toxicity in KM mouse assessed as survival at 750 mg/kg, po up to 14 days (reference value: 100%); assay type: organism-based; design: dose 750 mg/kg, route oral; conditions: in vivo
[8] = target: Nociceptin receptor (Homo sapiens) (UniProt P41146); assay: Displacement of [3H] nociceptin from human ORL1 receptor at 10 uM relative to control
Sequence of Nociceptin receptor (Homo sapiens) (P41146 whole entry): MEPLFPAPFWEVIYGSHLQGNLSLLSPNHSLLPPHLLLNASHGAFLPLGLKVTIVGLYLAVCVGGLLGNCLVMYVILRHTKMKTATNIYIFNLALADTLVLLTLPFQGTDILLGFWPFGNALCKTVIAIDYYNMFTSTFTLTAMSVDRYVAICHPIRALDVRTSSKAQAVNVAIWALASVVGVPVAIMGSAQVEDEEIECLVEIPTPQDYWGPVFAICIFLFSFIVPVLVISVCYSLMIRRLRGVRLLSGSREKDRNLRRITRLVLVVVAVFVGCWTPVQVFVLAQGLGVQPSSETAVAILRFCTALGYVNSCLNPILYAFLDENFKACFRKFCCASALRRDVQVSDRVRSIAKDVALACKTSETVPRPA
How it was run: as §1

Rattus norvegicus = assay: Apparent volume of distribution during terminal phase in Sprague-Dawley rat at 0.5 mg/kg, iv; assay type: ADME, organism-based; design: dose 0.5 mg/kg, route intravenous; conditions: in vivo
How it was run: (§4)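 Male SD rats, fasted overnight until 6 h post-dose. PO group received single 2 mg/kg with heparinized blood sampled at 5, 15, 30 min, 1, 2, 4, 8, 24 h. IV group received single 0.5 mg/kg via femoral vein with sampling at 5, 15, 30 min, 1, 2, 4 h. Plasma stored at -40 °C, quantified by LC/MS/MS; 24 rats per group.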

[9] = target: Somatostatin receptor (Homo sapiens) (UniProt P35346+P30874+P31391+P30872+P32745); assay: Displacement of [125ITyr11- somatostatin-14 from sst receptor (unknown origin) at 10 uM relative to control; assay type: protein assay
How it was run: as §1

[10] = Drug uptake in Sprague-Dawley rat plasma at 0.5 mg/kg iv after 0.25 hrs; assay type: ADME, organism-based; design: dose 0.5 mg/kg, route intravenous
How it was run: as §2

[11] = Drug uptake in Sprague-Dawley rat brain at 0.5 mg/kg ip after 0.25 hrs
[12] = target: B2 bradykinin receptor (Homo sapiens) (UniProt P30411); assay: Displacement of [3H]bradykinin from human bradykinin B2 receptor at 10 uM relative to control
Sequence of B2 bradykinin receptor (Homo sapiens) (P30411 whole entry): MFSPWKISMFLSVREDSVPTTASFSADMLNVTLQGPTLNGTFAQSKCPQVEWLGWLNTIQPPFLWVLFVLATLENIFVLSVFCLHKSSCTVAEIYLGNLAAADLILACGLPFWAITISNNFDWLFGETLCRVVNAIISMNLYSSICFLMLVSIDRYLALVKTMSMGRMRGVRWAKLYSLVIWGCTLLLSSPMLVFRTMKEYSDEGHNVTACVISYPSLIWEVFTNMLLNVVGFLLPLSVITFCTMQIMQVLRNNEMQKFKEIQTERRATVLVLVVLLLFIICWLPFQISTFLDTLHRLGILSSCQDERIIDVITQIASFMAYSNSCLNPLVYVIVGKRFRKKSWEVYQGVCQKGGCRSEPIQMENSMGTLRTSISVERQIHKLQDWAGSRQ
How it was run: (§5)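 Outsourced CNS receptor panel (55 binding assays); compound tested at 10 μM in primary radioligand binding; specific binding inhibition expressed relative to control, with >50% inhibition taken as a significant effect.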

[13] = target: 5-hydroxytryptamine receptor 1B (Homo sapiens) (UniProt P28222); assay: Displacement of [125I]CYP from human 5-HT1B receptor at 10 uM relative to control
Sequence of 5-hydroxytryptamine receptor 1B (Homo sapiens) (P28222 whole entry): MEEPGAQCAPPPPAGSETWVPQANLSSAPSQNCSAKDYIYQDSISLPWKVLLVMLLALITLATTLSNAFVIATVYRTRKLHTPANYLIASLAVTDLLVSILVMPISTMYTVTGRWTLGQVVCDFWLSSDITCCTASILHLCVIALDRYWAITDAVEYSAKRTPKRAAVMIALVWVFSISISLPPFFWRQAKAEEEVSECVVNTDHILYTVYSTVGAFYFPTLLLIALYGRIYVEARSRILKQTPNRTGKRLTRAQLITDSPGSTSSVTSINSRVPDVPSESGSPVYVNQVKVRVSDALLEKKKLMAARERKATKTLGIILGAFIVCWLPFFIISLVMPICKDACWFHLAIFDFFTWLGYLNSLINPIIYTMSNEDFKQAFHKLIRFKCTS
How it was run: as §1

[14] = Mean residence time in Sprague-Dawley rat at 0.5 mg/kg, iv; assay type: ADME, organism-based; design: dose 0.5 mg/kg, route intravenous; conditions: in vivo
How it was run: as §2

Salmonella typhimurium [15] = assay: Mutagenic activity in Salmonella typhimurium TA100 assessed as number of reversion mutation at 30 ug/plate; assay type: toxicity, organism-based; conditions: salmonella enterica subsp. enterica serovar typhimurium
How it was run: as §3

[16] = Apparent volume of distribution during terminal phase in Sprague-Dawley rat at 2 mg/kg, po; assay type: ADME, organism-based; design: dose 2 mg/kg, route oral; conditions: in vivo, read-out: Vz/F
How it was run: as §4

Salmonella typhimurium [17] = assay: Mutagenic activity in Salmonella typhimurium TA100 assessed as number of reversion mutation at 3 ug/plate; assay type: toxicity, organism-based; conditions: salmonella enterica subsp. enterica serovar typhimurium
How it was run: as §3

Homo sapiens [18] = species: Homo sapiens; assay: Inhibition of SKca channel (unknown origin) at 10 uM by [125I]apamin binding assay relative to control
How it was run: as §5

[19] = Apparent oral clearance in Sprague-Dawley rat at 2 mg/kg, po; assay type: ADME, organism-based; design: dose 2 mg/kg, route oral; conditions: in vivo
How it was run: as §4

Salmonella typhimurium [20] = assay: Mutagenic activity in Salmonella typhimurium TA100 assessed as number of reversion mutation at 100 ug/plate; assay type: toxicity, organism-based; conditions: salmonella enterica subsp. enterica serovar typhimurium
How it was run: as §3

[21] = Clearance in Sprague-Dawley rat at 0.5 mg/kg, iv; conditions: in vivo
[22] = Drug uptake in Sprague-Dawley rat brain at 0.5 mg/kg ip after 0.50 hrs
[23] = target: 5-hydroxytryptamine receptor 5A (Homo sapiens) (UniProt P47898); assay: Displacement of [3H]LSD from human 5-HT5A receptor at 10 uM relative to control
Sequence of 5-hydroxytryptamine receptor 5A (Homo sapiens) (P47898 whole entry): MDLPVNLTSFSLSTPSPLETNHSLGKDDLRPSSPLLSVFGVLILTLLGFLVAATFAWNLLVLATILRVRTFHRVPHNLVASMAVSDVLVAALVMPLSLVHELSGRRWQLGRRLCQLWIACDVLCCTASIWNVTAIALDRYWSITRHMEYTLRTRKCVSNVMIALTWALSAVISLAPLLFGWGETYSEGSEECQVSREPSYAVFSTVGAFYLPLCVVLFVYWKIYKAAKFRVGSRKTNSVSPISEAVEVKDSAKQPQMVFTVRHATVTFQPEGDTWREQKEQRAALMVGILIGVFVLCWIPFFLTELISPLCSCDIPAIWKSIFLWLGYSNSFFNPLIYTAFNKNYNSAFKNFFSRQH
How it was run: as §1

[24] = Cmax in Sprague-Dawley rat at 2 mg/kg, po; assay type: ADME, organism-based; design: dose 2 mg/kg, route oral; conditions: in vivo
How it was run: as §4

[25] = target: Adrenergic receptor alpha-1 (Homo sapiens) (UniProt P35348+P25100+P35368); assay: Displacement of [3H]prazosin from alpha1-adrenergic receptor (unknown origin) at 10 uM relative to control
How it was run: as §5

[26] = target: Vasopressin V1a receptor (Homo sapiens) (UniProt P37288); assay: Displacement of [3H]AVP from human V1a receptor at 10 uM relative to control
Sequence of Vasopressin V1a receptor (Homo sapiens) (P37288 whole entry, looked up): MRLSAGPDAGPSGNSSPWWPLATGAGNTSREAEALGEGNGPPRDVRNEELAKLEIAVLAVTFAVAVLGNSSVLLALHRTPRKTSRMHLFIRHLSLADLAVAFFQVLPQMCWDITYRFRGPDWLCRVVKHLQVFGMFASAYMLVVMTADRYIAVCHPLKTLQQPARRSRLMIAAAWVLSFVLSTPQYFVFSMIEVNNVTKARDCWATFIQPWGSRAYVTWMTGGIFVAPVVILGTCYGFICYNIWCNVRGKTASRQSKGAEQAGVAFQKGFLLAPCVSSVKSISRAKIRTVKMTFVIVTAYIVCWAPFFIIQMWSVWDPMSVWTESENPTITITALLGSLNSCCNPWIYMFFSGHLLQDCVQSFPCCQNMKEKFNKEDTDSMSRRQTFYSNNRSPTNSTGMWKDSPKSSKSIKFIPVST
How it was run: as §1

[27] = target: C-C chemokine receptor type 1 (Homo sapiens) (UniProt P32246); assay: Displacement of [125I]MIP-1alpha from human CCR1 receptor at 10 uM relative to control
Sequence of C-C chemokine receptor type 1 (Homo sapiens) (P32246 whole entry): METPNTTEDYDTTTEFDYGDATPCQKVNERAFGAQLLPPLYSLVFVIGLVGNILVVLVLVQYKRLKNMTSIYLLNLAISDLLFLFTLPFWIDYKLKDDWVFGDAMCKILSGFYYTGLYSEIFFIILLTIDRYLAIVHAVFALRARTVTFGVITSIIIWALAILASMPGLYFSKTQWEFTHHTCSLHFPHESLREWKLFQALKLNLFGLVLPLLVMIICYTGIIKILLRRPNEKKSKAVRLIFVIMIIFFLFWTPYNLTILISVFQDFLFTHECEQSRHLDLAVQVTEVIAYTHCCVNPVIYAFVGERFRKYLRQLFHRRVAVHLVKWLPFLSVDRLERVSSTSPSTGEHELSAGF
How it was run: as §1

[28] = AUC (0 to infinity) in Sprague-Dawley rat at 0.5 mg/kg, iv; assay type: ADME, organism-based; design: time infinity, dose 0.5 mg/kg, route intravenous; conditions: plasma
How it was run: as §4

Homo sapiens [29] = species: Homo sapiens; assay: Inhibition of GABA-gated chloride channel (unknown origin) at 10 uM by [35S]TBPS binding assay relative to control
How it was run: as §5

[30] = target: 5-hydroxytryptamine receptor 3A (Homo sapiens) (UniProt P46098); assay: Inhibition of human 5HT3 at 10 uM by […] binding assay relative to control
Sequence of 5-hydroxytryptamine receptor 3A (Homo sapiens) (P46098 whole entry): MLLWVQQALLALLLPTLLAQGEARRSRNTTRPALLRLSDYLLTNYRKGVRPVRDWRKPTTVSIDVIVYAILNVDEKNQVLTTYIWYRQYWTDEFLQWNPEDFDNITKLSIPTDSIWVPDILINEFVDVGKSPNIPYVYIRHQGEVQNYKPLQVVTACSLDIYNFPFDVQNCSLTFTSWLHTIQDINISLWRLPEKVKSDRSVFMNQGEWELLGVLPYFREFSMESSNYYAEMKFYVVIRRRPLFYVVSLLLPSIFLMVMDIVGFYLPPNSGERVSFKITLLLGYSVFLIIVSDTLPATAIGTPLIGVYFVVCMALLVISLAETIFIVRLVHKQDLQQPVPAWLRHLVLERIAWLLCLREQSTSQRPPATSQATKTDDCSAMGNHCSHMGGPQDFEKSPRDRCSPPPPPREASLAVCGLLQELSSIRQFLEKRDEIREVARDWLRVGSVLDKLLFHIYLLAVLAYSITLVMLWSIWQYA
How it was run: as §5

Salmonella typhimurium [31] = assay: Mutagenic activity in Salmonella typhimurium TA98 assessed as number of reversion mutation at 3 ug/plate; assay type: toxicity, organism-based; conditions: salmonella enterica subsp. enterica serovar typhimurium
How it was run: as §3

[32] = Acute toxicity in KM mouse assessed as survival at 900 mg/kg, po up to 14 days (reference value: 100%); assay type: organism-based; design: dose 900 mg/kg, route oral; conditions: in vivo
[33] = Acute toxicity in KM mouse assessed as survival at 300 mg/kg, po up to 14 days (reference value: 100%); assay type: organism-based; design: dose 300 mg/kg, route oral; conditions: in vivo

Sequence of Muscarinic acetylcholine receptor M3 (Homo sapiens) (P20309 whole entry, looked up): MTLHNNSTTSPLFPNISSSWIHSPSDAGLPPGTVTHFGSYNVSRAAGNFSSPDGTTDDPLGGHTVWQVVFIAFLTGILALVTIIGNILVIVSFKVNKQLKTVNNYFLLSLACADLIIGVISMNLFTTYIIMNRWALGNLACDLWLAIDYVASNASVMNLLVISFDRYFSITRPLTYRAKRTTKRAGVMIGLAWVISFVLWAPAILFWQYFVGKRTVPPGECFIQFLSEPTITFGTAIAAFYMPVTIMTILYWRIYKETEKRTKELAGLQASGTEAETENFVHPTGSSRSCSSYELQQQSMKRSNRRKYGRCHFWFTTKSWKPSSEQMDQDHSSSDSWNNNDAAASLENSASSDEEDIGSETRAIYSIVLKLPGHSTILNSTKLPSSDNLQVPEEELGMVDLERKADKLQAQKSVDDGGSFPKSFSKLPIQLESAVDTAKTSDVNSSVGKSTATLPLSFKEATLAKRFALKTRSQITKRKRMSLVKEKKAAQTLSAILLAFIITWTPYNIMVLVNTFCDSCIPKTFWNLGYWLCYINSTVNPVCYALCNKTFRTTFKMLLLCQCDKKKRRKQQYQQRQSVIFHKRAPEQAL

CN(C)CCC(c1ccc(Cl)c(Cl)c1)N1CCOCC1 (centres undefined)
concentration at 0.08 h [1]: 1120 ng/mL
inhibition [2]: 20.6%
inhibition (Homo sapiens [3]): 40.1%
concentration at 0.5 h [4]: 44.5 ng/mL
Activity (Salmonella typhimurium [5]): 30
Activity (Salmonella typhimurium [6]): 36
survival at 336 h [7]: 60%
inhibition [8]: 0.9%
Vz/F (Rattus norvegicus): 8.3 L/kg
inhibition [9]: 3.2%
concentration at 0.25 h [10]: 42 ng/mL
concentration at 0.25 h [11]: 925 ng/mL
inhibition [12]: -3.8%
inhibition [13]: 0.7%
MRT [14]: 1.06 h
Activity (Salmonella typhimurium [15]): 75
Vd/F [16]: 164 L/kg
Activity (Salmonella typhimurium [17]): 87
inhibition (Homo sapiens [18]): -3.8%
CL/F [19]: 417 mL/min/kg
Activity (Salmonella typhimurium [20]): 74
clearance [21]: 100 mL/min/kg
concentration at 0.5 h [22]: 549 ng/mL
inhibition [23]: 1.4%
Cmax [24]: 26.8 ng/mL
inhibition [25]: 2.6%
inhibition [26]: 3.3%
inhibition [27]: 22.1%
AUC(0-inf) [28]: 83.7 ng·h/mL
inhibition (Homo sapiens [29]): -2.3%
inhibition [30]: -5.2%
Activity (Salmonella typhimurium [31]): 33
survival at 336 h [32]: 40%
survival at 336 h [33]: 100%
